# Experimental data from different studies.
# Each line is one published result; the experiments were not run side by side.
# RET V804L: Proto-oncogene tyrosine-protein kinase receptor Ret (RET, Homo sapiens, UniProt P07949, V804L)
# RET: Proto-oncogene tyrosine-protein kinase receptor Ret (RET, Homo sapiens, UniProt P07949)
# RET M918T: Proto-oncogene tyrosine-protein kinase receptor Ret (RET, Homo sapiens, UniProt P07949, M918T)
SMILES,target,test,setting,quantity,value
Nc1ncc(-c2nc(N3CCOCC3)nc(N3CCOCC3)n2)c(C(F)F)n1,RET V804L,"binding, competition with immobilised ligand",10 µM,remaining binding,88%
COc1ncccc1-c1cnn2ccc(N3CCN(C(=O)OC(C)C)CC3)nc12,RET,"binding, competition with immobilised ligand",1 µM,remaining binding,100%
O=C1NC(=O)N(c2ccccc2)C(=O)C1=CNc1ccc2[nH]c(=O)[nH]c2c1,RET,"enzyme activity, inhibitor, radiometric",0.1 µM,remaining activity,107%
Cn1cc(-c2cccc(N3CCc4c(sc5c4CC(C)(C)C5)C3=O)c2CO)cc(Nc2ccncn2)c1=O,RET,"enzyme activity, inhibitor",1 µM,inhibition,14%
Cc1nn(C)cc1-c1nc2c(N3CCN(Cc4ccc(Cl)cc4)CC3)c(Cl)cnc2[nH]1,RET V804L,"binding, competition with immobilised ligand",1 µM,remaining binding,2.1%
Cn1cncc1[C@](O)(COc1ccc(C#N)cc1-c1ccc(OC(F)(F)F)cc1)c1ccc(C#N)cc1,RET M918T,"cell-free assay, competition with immobilised ligand",1 µM,remaining binding,95%
C#Cc1n[nH]c2c(-c3cn([C@@H](C)c4ccccn4)c(=O)[nH]c3=O)cc(F)cc12,"Proto-oncogene tyrosine-protein kinase receptor Ret (RET, Homo sapiens, UniProt P07949, V804M)","enzyme activity, inhibitor",0.1 µM,inhibition,-0.3%
O=C(Cn1cc(C=C2C(=O)NC(=O)NC2=O)c2ccccc21)Nc1ccccc1,RET,"enzyme activity, inhibitor, radiometric",0.1 µM,remaining activity,131%
N#CC1(c2ccccn2)CCN(Cc2cc(C(=O)O)c(=O)n3ccccc23)CC1,RET M918T,"cell-free assay, competition with immobilised ligand",1 µM,remaining binding,100%
CC(C)(C)c1cc(C=C(C#N)C#N)cc(Br)c1O,RET,"enzyme activity, inhibitor",0.5 µM,remaining activity,98.2%
O=C(NCc1ncc(C(F)(F)F)cc1Cl)c1ccc2c(c1)C1(CCS(=O)(=O)CC1)[C@H](C1CC1)N2S(=O)(=O)c1ccc(F)cc1,RET M918T,"cell-free assay, competition with immobilised ligand",1 µM,remaining binding,96%
C#Cc1n[nH]c2c(-c3cn([C@@H](C)c4ccccc4)c(=O)[nH]c3=O)cc(F)cc12,RET,"enzyme activity, inhibitor",0.1 µM,inhibition,3.2%
